From ChEMBL document CHEMBL1136924 (J Med Chem, 2009)
Activity calls are given as the source filed them. No cut-off for these calls is given here.

Tests used:
[1] = molecular target: T1, 5-hydroxytryptamine receptor 1A (Rattus norvegicus, UniProt P19327); assay: Displacement of [3H]8-OHDPAT from 5HT1A receptor in rat hippocampus; assay type: tissue-based
T1 sequence (P19327 whole entry): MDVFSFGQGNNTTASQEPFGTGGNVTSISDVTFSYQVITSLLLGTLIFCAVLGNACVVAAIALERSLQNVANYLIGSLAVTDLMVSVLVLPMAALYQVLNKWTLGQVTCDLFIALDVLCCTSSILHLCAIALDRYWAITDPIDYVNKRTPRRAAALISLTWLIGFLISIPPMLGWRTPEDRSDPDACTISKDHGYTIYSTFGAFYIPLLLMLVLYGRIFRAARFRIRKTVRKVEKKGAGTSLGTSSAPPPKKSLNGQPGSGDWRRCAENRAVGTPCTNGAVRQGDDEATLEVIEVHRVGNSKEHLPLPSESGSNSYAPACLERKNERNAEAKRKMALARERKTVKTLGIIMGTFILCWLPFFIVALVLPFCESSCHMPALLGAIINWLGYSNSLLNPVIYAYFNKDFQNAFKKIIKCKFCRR

[2] = molecular target: Muscarinic acetylcholine receptor; assay: Displacement of [3H]QNB from muscarinic receptor in rat cortex
D(2) dopamine receptor = D(2) dopamine receptor (Rattus norvegicus, UniProt P61169); assay: Displacement of [3H]spiperone from dopamine D2 receptor in rat striatum
[3] = molecular target: 5-hydroxytryptamine receptor 2A (Rattus norvegicus, UniProt P14842); assay: Displacement of [3H]ketanserin from 5HT2A receptor in rat cortex
D(1A) dopamine receptor = D(1A) dopamine receptor (Rattus norvegicus, UniProt P18901); assay: Displacement of [3H]SCH-23390 from dopamine D1 receptor in rat striatum
[4] = molecular target: T2, Alpha-2A adrenergic receptor (Rattus norvegicus, UniProt P22909); assay: Displacement of [3H]RX821002 from adrenergic alpha2 receptor in rat cortex
T2 sequence (P22909 whole entry): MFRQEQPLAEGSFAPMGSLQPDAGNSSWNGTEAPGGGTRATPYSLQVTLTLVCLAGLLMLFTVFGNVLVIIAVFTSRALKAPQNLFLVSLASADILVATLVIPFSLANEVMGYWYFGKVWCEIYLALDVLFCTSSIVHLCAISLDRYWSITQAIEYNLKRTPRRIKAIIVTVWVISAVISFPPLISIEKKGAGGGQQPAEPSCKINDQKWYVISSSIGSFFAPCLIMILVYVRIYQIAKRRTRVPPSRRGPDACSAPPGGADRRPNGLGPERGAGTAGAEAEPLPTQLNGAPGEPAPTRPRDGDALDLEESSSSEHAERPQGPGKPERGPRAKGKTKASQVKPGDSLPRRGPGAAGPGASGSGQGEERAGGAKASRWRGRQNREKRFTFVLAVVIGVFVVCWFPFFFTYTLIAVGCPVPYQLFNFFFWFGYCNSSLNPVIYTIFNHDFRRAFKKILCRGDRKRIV

[5] = molecular target: T3, 5-hydroxytryptamine receptor 3A (Cavia porcellus) (UniProt O70212); assay: Agonist activity at 5HT3 receptor in guinea pig thoracic aorta assessed as positive contractility potency at 100 uM; assay type: functional, tissue-based
T3 sequence (whole entry): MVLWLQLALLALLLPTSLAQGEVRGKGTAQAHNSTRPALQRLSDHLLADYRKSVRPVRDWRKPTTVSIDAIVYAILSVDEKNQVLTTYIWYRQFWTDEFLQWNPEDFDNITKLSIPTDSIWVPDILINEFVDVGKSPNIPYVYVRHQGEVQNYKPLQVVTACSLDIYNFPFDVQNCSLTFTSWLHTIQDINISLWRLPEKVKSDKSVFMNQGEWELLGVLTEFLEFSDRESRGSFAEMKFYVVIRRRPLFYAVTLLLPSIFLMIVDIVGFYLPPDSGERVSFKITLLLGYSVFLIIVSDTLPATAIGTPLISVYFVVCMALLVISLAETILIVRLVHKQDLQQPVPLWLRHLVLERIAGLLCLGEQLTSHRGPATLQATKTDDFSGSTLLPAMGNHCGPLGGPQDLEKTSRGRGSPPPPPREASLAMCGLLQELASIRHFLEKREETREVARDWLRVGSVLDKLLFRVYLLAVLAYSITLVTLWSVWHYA
Procedure, shortened: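 Guinea pig aortic helicoidal strips in PSS at 35 °C, aerated, under 1 g resting force, washed every 20 min for 1 h. Compounds added cumulatively 0.1-100 µM (DMSO vehicle); isometric contraction recorded.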

Sequence of D(1A) dopamine receptor (P18901 whole entry): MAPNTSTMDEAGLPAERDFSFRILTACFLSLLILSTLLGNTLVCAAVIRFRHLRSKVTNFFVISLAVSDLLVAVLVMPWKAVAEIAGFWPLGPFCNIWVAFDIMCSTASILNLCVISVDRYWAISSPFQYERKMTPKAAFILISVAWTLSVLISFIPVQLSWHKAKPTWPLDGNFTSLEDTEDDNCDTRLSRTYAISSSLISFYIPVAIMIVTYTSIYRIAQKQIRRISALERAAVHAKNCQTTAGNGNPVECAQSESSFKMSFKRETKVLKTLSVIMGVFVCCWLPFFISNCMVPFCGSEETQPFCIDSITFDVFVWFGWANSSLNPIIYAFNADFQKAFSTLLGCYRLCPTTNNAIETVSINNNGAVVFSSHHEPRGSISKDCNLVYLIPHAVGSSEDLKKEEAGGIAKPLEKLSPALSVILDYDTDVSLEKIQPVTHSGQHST
Sequence of 5-hydroxytryptamine receptor 2A (P14842 whole entry): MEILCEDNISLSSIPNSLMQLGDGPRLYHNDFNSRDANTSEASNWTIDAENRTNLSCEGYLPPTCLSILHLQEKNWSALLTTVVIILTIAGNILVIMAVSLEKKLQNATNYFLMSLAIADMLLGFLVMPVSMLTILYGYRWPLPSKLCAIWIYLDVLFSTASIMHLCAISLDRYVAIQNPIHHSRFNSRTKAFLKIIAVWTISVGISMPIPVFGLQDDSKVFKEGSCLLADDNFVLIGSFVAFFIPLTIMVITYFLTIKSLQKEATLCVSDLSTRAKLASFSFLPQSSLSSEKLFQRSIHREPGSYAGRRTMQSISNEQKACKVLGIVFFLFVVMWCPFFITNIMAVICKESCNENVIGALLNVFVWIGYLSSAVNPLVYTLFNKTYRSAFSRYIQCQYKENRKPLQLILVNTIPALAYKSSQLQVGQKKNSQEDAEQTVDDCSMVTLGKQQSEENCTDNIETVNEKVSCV
Sequence of D(2) dopamine receptor (P61169 whole entry): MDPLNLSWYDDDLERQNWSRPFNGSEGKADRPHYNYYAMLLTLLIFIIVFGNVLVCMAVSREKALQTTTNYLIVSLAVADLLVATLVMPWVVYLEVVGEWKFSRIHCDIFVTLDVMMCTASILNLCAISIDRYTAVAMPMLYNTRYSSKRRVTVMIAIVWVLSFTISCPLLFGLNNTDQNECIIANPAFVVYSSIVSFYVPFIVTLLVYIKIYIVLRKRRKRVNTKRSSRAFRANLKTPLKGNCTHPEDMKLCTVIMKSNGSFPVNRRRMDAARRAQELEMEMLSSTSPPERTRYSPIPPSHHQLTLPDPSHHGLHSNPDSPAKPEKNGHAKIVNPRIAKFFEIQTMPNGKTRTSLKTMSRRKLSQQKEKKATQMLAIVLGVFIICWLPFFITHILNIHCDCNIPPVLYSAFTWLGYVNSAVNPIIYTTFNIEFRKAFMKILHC

Structure (SMILES) | Ki [1] | Ki [2] | Ki (D(2) dopamine receptor) | Ki [3] | Ki (D(1A) dopamine receptor) | Ki [4] | pD2 [5]
N[C@@H](CN1CCN(c2nc3cc(F)ccc3n3cccc23)CC1)C(=O)O | 0.446 µM | > 10 µM | > 10 µM | 5.69 µM | > 10 µM | > 10 µM | inactive
N/C(CN1CCN(c2nc3cc(F)ccc3n3cccc23)CC1)=N\O | > 10 µM | > 10 µM | > 10 µM | > 10 µM | > 10 µM | > 10 µM | inactive
